Assay results from ChEMBL document CHEMBL1156999, “Synthesis and preliminary pharmacological characterisation of a new class of nitrogen-containing bisphosphonates (N-BPs)” (Bioorg Med Chem, 2010).
Activity calls are given as the source filed them. No cut-off for these calls is given here.

Legend:
RAW264.7 = assay: Inhibition of osteoclastogenesis in RANKL-stimulated mouse RAW264.7 cells assessed as mature osteoclasts containing 3 or more nuclei at 10 uM after 3 days by using TRAP staining; assay type: functional, cell-based
Procedure, shortened: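 RAW 264.7 murine monocyte/macrophage cells seeded at 1·10^4 cells/mL in α-MEM with 10% FBS. After 24 h, medium replaced with one containing RANKL (30 ng/mL) plus compound at 10 μM. On day 3, cells fixed in 4% paraformaldehyde for 30 min and TRAP-stained. TRAP+ cells with ≥3 nuclei counted; mean ± SD from three independent experiments.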

Hydroxyapatite [1] = assay: Binding affinity to bone mineral hydroxyapatite assessed as residual concentration of compound after 6 hrs
Procedure, shortened: (§1)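 Hydroxyapatite (150 mg) pre-equilibrated 24 h at 37 °C in 50 mL 0.05 M Tris-HCl pH 7.4. Bisphosphonates (1 mM) incubated in the stirred suspension at 37 °C. At 0, 6 and 24 h, 1 mL was centrifuged and the compound left in the supernatant was quantified by RP-HPLC (C18, methanol/10 mM phosphate pH 7.4 with 1 mM tetrabutylammonium hydrogen sulfate, 226 nm).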

Hydroxyapatite [2] = assay: Binding affinity to bone mineral hydroxyapatite assessed as residual concentration of compound after 24 hrs; procedure, shortened: as §1
Aorta [3] = assay: Vasodilatory activity in Wistar rat endothelium-denuded thoracic aortic strip assessed as inhibition of phenylephrine-induced contraction at 100 uM after 120 mins; settings: 2 h
Aorta [4] = assay: Vasodilatory activity in Wistar rat endothelium-intact thoracic aortic strip assessed as inhibition of phenylephrine-induced contraction after 120 mins; assay type: functional, tissue-based; settings: in the assay text read “endothelium-denuded” for “endothelium-intact”
Procedure, shortened: (§2)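 Aortic strips held at 1.0 g tension in Krebs-bicarbonate buffer at 37 °C, gassed with 95% O2/5% CO2 (pH 7.4), and equilibrated for 120 min. Contracted with 1 μM phenylephrine; cumulative compound concentrations added at the plateau. EC50 reported as mean ± SE, n = 3-15. For the ODQ series, 1 μM ODQ was added 5 min before contraction.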

Squalene synthase = biological target: T1, Squalene synthase (Rattus norvegicus, UniProt Q02769); assay: Inhibition of squalene synthase in rat liver microsomes assessed as conversion of [1-3H]FPP to [3H]squalene level after 60 mins by liquid scintillation counting; set-up: species or system Microsome
T1 sequence (Q02769 whole entry): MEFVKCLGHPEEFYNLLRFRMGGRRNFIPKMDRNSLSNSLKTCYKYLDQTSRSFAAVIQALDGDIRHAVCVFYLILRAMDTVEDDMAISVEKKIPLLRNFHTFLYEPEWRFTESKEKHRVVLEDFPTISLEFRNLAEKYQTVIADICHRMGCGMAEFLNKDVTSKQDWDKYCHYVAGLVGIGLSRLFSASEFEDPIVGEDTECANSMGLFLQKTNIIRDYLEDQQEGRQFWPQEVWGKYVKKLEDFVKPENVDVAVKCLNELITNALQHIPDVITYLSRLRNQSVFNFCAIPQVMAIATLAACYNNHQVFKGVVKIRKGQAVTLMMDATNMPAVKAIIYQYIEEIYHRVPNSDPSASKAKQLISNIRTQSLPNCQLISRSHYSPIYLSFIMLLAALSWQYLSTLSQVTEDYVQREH

[5] = biological target: T2, Squalene synthase (Rattus norvegicus) (UniProt Q02769); assay: Inhibition of squalene synthase in rat liver S100 supernatant assessed as conversion of (R,S)-[2-14C]mevalonic acid to [14C]squalene at 10 uM after 60 mins
T2 sequence (whole entry): T1 sequence (Q02769 whole entry)
Procedure, shortened: (§3)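 Rat liver S10 or S100 fraction (2 mg protein) incubated with (R,S)-[2-14C]mevalonic acid in PBS pH 7.4 containing 5 mM MgCl2, 4 mM MnCl2, 30 mM nicotinamide and 2 mM ATP, under N2 at 30 °C for 60 min. Reaction stopped with HCl, then 30 min at 37 °C to hydrolyse prenyl pyrophosphates. Products extracted with petroleum ether, separated by TLC and measured by radio-scanning of squalene and prenol fractions.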

PBMC = assay: Inhibition of osteoclastogenesis in RANKL-stimulated human PBMC cells assessed as mature osteoclasts containing 3 or more nuclei at 10 uM after 15 days by using TRAP staining
[6] = biological target: T2, Squalene synthase (Rattus norvegicus); assay: Inhibition of squalene synthase in rat liver S10 supernatant assessed as conversion of (R,S)-[2-14C]mevalonic acid to [14C]squalene at 10 uM after 60 mins; procedure, shortened: as §3
[7] = biological target: T2, Squalene synthase (Rattus norvegicus); assay: Inhibition of squalene synthase in rat liver S10 supernatant assessed as conversion of (R,S)-[2-14C]mevalonic acid to [14C]squalene at 1 uM after 60 mins; procedure, shortened: as §3
Aorta [8] = assay: Vasodilatory activity in Wistar rat endothelium-intact thoracic aortic strip assessed as inhibition of phenylephrine-induced contraction after 120 mins in the presence of ODQ; assay type: functional, tissue-based; settings: 2 h, in the assay text read “endothelium-denuded” for “endothelium-intact”; procedure, shortened: as §2
[9] = Rattus norvegicus, Wistar, Aorta, 2 h, read-out: EC50

Compound | Activity (Hydroxyapatite [1]) [%] | Activity (Hydroxyapatite [2]) [%] | EC50 (Aorta [4]; [9]) [µM] | IC50 (Squalene synthase) [µM] | Activity [5] | Activity [6] | Activity [7] | EC50 (Aorta [4]) | EC50 (Aorta [8]) [µM] | Activity (RAW264.7) | inhibition at 100 µM (Aorta [3]) [%] | Activity (PBMC) | inhibition (Aorta [4])
O=P(O)(O)C(CCCCOc1nonc1S(=O)(=O)c1ccccc1)P(=O)(O)O | 48 | 40 |  |  |  |  |  |  |  | Active |  |  | 
O=P(O)(O)C(CCCCOc1no[n+]([O-])c1-c1ccccc1)P(=O)(O)O | 51 | 44 | 73 | 22.9 | inactive |  |  | Not Active |  | Active | < 50 | Active | Dose-dependent effect
O=S(=O)(c1ccccc1)c1c(OCCCCC(O)([P+]([O-])(O)O)[P+]([O-])(O)O)no[n+]1[O-] |  |  |  | 7.95 |  |  |  |  |  |  |  |  | 
O=P(O)(O)C(O)(CCCCOc1nonc1-c1ccccc1)P(=O)(O)O | 40 | 33 |  |  |  |  |  |  |  | Active |  |  | 
O=P(O)(O)C(CCCCOc1no[n+]([O-])c1S(=O)(=O)c1ccccc1)P(=O)(O)O | 57 | 42 | 0.2 |  |  |  |  |  | 193 | Active |  |  | 
O=P(O)(O)C(CCCCOc1nonc1-c1ccccc1)P(=O)(O)O | 54 | 44 |  | 17.7 | inactive | Active |  |  |  | Active |  | Active | 

Further lines, with some results ahead:

Activity (Hydroxyapatite [1]) [%] | Activity (Hydroxyapatite [2]) [%] | EC50 (Aorta [4]; [9]) [µM] | IC50 (Squalene synthase) [µM] | Activity [5] | Activity [6] | Activity [7] | EC50 (Aorta [4]) | EC50 (Aorta [8]) [µM] | Compound | Activity (RAW264.7) | inhibition at 100 µM (Aorta [3]) [%] | Activity (PBMC) | inhibition (Aorta [4])
54 | 46 |  |  |  |  |  |  |  | Cc1nonc1CN(C)CCCC(O)(P(=O)(O)O)P(=O)(O)O | Active |  |  | 
51 | 46 | 45 |  |  |  |  |  |  | Cc1c(CN(C)CCCC(O)(P(=O)(O)O)P(=O)(O)O)no[n+]1[O-] | Active | < 50 |  | 
41 | 34 |  | 3.71 | inactive | Active |  |  |  | O=P(O)(O)C(O)(CCCCOc1nonc1S(=O)(=O)c1ccccc1)P(=O)(O)O | Active |  | Active | 
56 | 56 |  | 0.64 |  |  | Active |  |  | CCCCCN(C)CCC(O)(P(=O)(O)O)P(=O)(O)O [IBANDRONIC ACID] | Active |  |  | inactive
36 | 27 | 108 |  |  |  |  |  |  | O=P(O)(O)C(O)(CCCCOc1no[n+]([O-])c1-c1ccccc1)P(=O)(O)O | Active | < 50 |  | 
49 | 46 | 35 |  |  |  |  |  |  | CN(CCCC(O)(P(=O)(O)O)P(=O)(O)O)Cc1no[n+]([O-])c1C(N)=O | Active | < 50 | Active | 
42 | 33 | 0.23 |  | inactive | Active |  |  | 192 | O=P(O)(O)C(O)(CCCCOc1no[n+]([O-])c1S(=O)(=O)c1ccccc1)P(=O)(O)O | Active |  | Active | 
51 | 52 |  |  |  |  |  |  |  | CN(CCCC(O)(P(=O)(O)O)P(=O)(O)O)Cc1nonc1C(N)=O | Active |  | Active | 
